{"source": "PubChem BioAssay AID540322", "about": "(Johns Hopkins Ion Channel Center, 2011)", "molecular_target": "Potassium channel subfamily K member 9 (Homo sapiens) (UniProt Q9NPC2)", "sequence (Q9NPC2 whole entry, looked up)": "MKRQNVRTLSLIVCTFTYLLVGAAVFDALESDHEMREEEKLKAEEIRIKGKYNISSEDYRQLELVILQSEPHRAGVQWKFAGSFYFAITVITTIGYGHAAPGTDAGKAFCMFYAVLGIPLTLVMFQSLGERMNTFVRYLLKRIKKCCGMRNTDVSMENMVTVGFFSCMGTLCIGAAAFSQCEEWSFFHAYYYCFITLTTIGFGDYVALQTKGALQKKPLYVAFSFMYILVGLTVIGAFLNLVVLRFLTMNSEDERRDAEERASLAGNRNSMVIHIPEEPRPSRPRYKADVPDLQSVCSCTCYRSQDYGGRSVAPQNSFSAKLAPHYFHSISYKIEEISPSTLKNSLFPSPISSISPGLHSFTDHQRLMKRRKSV", "experiment": "concentration-dependent TASK-3 (KCNK9) blockade – HEK293 cells, thallium flux, round II, SAR follow-up (AID 540322)", "details": "HEK293-KCNK9, FluxOR thallium flux fluorescence", "how_it_was_run": "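System: stable KCNK9-expressing HEK293 cells; Also added: K2SO4 plus Tl2SO4 stimulus (5x stock); Doses: multi-concentration series; Times: dye 90 min, compound 20 min, room temperature; Detection: FluxOR thallium-sensitive dye fluorescence, 110 s kinetic read post-stimulus; Evaluation: IC50 from normalized fluorescence change; Repeats: replicate concentration-response data per compound.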"}
{"smiles": "Cc1cccc(C(=O)Nc2cccc(NC(=O)c3ccco3)c2)c1", "values": [{"measurement": "IC50", "result": 1.67, "unit": "µM"}]}
{"smiles": "CCOc1ccccc1NC(=O)c1cccc(NC(=O)c2ccccc2)c1", "values": [{"measurement": "IC50", "result": 1.43, "unit": "µM"}]}
{"smiles": "Cc1cccc(C(=O)Nc2cccc(NC(=O)c3ccccc3)c2)c1", "values": [{"measurement": "IC50", "result": 1.82, "unit": "µM"}]}
{"smiles": "Cc1cccc(C(=O)Nc2cccc(NC(=O)C3CCCCC3)c2)c1", "values": [{"measurement": "IC50", "result": 11.9, "unit": "µM"}]}
{"smiles": "COc1ccccc1C(=O)Nc1cccc(NC(=O)c2cccc(C)c2)c1", "values": [{"measurement": "IC50", "result": 2.72, "unit": "µM"}]}
{"smiles": "CC(C1CC2CCC1C2)n1c(-c2cccc(Cl)c2)n[nH]c1=S", "note": "(stereo not given)", "values": [{"measurement": "IC50", "result": 0.44, "unit": "µM"}]}
{"smiles": "CC(C1CC2CCC1C2)n1c(-c2ccco2)n[nH]c1=S", "note": "(stereo not given)", "values": [{"measurement": "IC50", "result": 0.32, "unit": "µM"}]}
{"smiles": "CCOc1ccccc1NC(=O)c1cccc(NC(=O)c2ccccc2OC)c1", "values": [{"measurement": "IC50", "result": 1.18, "unit": "µM"}]}
{"smiles": "CC(C1CC2CCC1C2)n1c(-c2ccoc2)n[nH]c1=S", "note": "(stereo not given)", "values": [{"measurement": "IC50", "result": 4.25, "unit": "µM"}]}
{"smiles": "CCOc1ccccc1NC(=O)c1cccc(NC(=O)C(C)(C)C)c1", "values": [{"measurement": "IC50", "result": 30.6, "unit": "µM"}]}
{"smiles": "COc1ccccc1NC(=O)c1cccc(NC(=O)CC2CCCC2)c1", "values": [{"measurement": "IC50", "result": 2.63, "unit": "µM"}]}
{"smiles": "CCOc1ccccc1NC(=O)c1cccc(NC(=O)C2CC2)c1", "values": [{"measurement": "IC50", "result": 10.2, "unit": "µM"}]}
{"smiles": "CCOc1ccccc1C(=O)Nc1cccc(NC(=O)c2cccc(C)c2)c1", "values": [{"measurement": "IC50", "result": 0.57, "unit": "µM"}]}
{"smiles": "CCOc1ccccc1NC(=O)c1cccc(NC(=O)c2ccccc2Cl)c1", "values": [{"measurement": "IC50", "result": 2.63, "unit": "µM"}]}
{"smiles": "CCOc1cccc(NC(=O)c2cccc(NC(=O)C3CCCC3)c2)c1", "values": [{"measurement": "IC50", "result": 4.07, "unit": "µM"}]}
{"smiles": "CCOc1ccccc1NC(=O)c1cccc(NC(=O)c2cccc(C)c2)c1", "values": [{"measurement": "IC50", "result": 0.29, "unit": "µM"}]}
{"smiles": "Cc1cccc(C(=O)Nc2cccc(NC(=O)c3ccccc3OC(F)(F)F)c2)c1", "values": [{"measurement": "IC50", "result": 1.05, "unit": "µM"}]}
{"smiles": "COc1ccccc1NC(=O)c1cccc(NC(=O)c2ccccc2C(F)(F)F)c1", "values": [{"measurement": "IC50", "result": 1.32, "unit": "µM"}]}
{"smiles": "CC(C1CC2CCC1C2)n1c(-c2ccccc2Cl)n[nH]c1=S", "note": "(stereo not given)", "values": [{"measurement": "IC50", "result": 0.47, "unit": "µM"}]}
{"smiles": "Cc1cccc(C(=O)Nc2cccc(NC(=O)c3ccccc3C(F)(F)F)c2)c1", "values": [{"measurement": "IC50", "result": 12.9, "unit": "µM"}]}
{"smiles": "CCOc1ccccc1C(=O)Nc1cccc(NC(=O)c2ccccc2C(F)(F)F)c1", "values": [{"measurement": "IC50", "result": 1.04, "unit": "µM"}]}
{"smiles": "COc1ccccc1C(=O)Nc1cccc(NC(=O)c2ccccc2OC)c1", "values": [{"measurement": "IC50", "result": 3.62, "unit": "µM"}]}
{"smiles": "CCOc1ccccc1C(=O)Nc1cccc(NC(=O)c2ccccc2OC)c1", "values": [{"measurement": "IC50", "result": 1.98, "unit": "µM"}]}
{"smiles": "COc1ccccc1C(=O)Nc1cccc(NC(=O)c2ccccc2OC(F)(F)F)c1", "values": [{"measurement": "IC50", "result": 1.17, "unit": "µM"}]}
{"smiles": "Cc1ccccc1-c1n[nH]c(=S)n1C(C)C1CC2CCC1C2", "note": "(stereo not given)", "values": [{"measurement": "IC50", "result": 0.72, "unit": "µM"}]}
{"smiles": "Cc1cccc(C(=O)Nc2cccc(NC(=O)c3cccc(Cl)c3)c2)c1", "values": [{"measurement": "IC50", "result": 13.4, "unit": "µM"}]}
{"smiles": "COc1cccc(C(=O)Nc2cccc(NC(=O)c3cccc(C)c3)c2)c1", "values": [{"measurement": "IC50", "result": 29.3, "unit": "µM"}]}
{"smiles": "COc1ccccc1NC(=O)c1cccc(NC(=O)c2ccccc2OC)c1", "values": [{"measurement": "IC50", "result": 3.02, "unit": "µM"}]}
{"smiles": "CC(C1CC2CCC1C2)n1c(C2CCOC2)n[nH]c1=S", "note": "(stereo not given)", "values": [{"measurement": "IC50", "result": 10.3, "unit": "µM"}]}
{"smiles": "CCOc1ccccc1NC(=O)c1cccc(NC(=O)c2ccccc2C(F)(F)F)c1", "values": [{"measurement": "IC50", "result": 0.32, "unit": "µM"}]}
{"smiles": "Cc1ccccc1C(=O)Nc1cccc(NC(=O)c2ccccc2)c1", "values": [{"measurement": "IC50", "result": 6.48, "unit": "µM"}]}
{"smiles": "CC(C1CC2CCC1C2)n1c(-c2ccsc2)n[nH]c1=S", "note": "(stereo not given)", "values": [{"measurement": "IC50", "result": 1, "unit": "µM"}]}
{"smiles": "CCOc1ccccc1NC(=O)c1cccc(NC(=O)CC2CCCC2)c1", "values": [{"measurement": "IC50", "result": 4.17, "unit": "µM"}]}
{"smiles": "CCOc1ccccc1NC(=O)c1cccc(NC(=O)c2ccccc2C)c1", "values": [{"measurement": "IC50", "result": 4.29, "unit": "µM"}]}
{"smiles": "COc1ccccc1NC(=O)c1cccc(NC(=O)C2CCCC2)c1", "values": [{"measurement": "IC50", "result": 1.55, "unit": "µM"}]}
{"smiles": "CCOc1ccccc1NC(=O)c1cccc(NC(=O)c2cccc(C(F)(F)F)c2)c1", "values": [{"measurement": "IC50", "result": 1.38, "unit": "µM"}]}
{"smiles": "COc1ccccc1-c1n[nH]c(=S)n1C(C)C1CC2CCC1C2", "note": "(stereo not given)", "values": [{"measurement": "IC50", "result": 0.84, "unit": "µM"}]}
{"smiles": "CCOc1ccccc1NC(=O)c1cccc(NC(=O)c2ccc(C)cc2)c1", "values": [{"measurement": "IC50", "result": 14.7, "unit": "µM"}]}
{"smiles": "COc1cccc(-c2n[nH]c(=S)n2C(C)C2CC3CCC2C3)c1", "note": "(stereo not given)", "values": [{"measurement": "IC50", "result": 0.21, "unit": "µM"}]}
{"smiles": "O=C(Nc1cccc(NC(=O)c2ccccn2)c1)c1ccccc1", "values": [{"measurement": "IC50", "result": 5.37, "unit": "µM"}]}
{"smiles": "CCOc1ccccc1C(=O)Nc1cccc(NC(=O)C2CCCC2)c1", "values": [{"measurement": "IC50", "result": 1.11, "unit": "µM"}]}
{"smiles": "COc1ccccc1C(=O)Nc1cccc(NC(=O)c2ccccc2C)c1", "values": [{"measurement": "IC50", "result": 3.49, "unit": "µM"}]}
{"smiles": "CCOc1ccccc1NC(=O)c1cccc(NC(=O)C2CCCC2)c1", "values": [{"measurement": "IC50", "result": 1.84, "unit": "µM"}]}
{"smiles": "Cc1cccc(C(=O)Nc2cccc(NC(=O)c3ccccc3Cl)c2)c1", "values": [{"measurement": "IC50", "result": 19.8, "unit": "µM"}]}
{"smiles": "Cc1cccc(C(=O)Nc2cccc(NC(=O)c3cccs3)c2)c1", "values": [{"measurement": "IC50", "result": 6.85, "unit": "µM"}]}
{"smiles": "COc1ccc(-c2n[nH]c(=S)n2C(C)C2CC3CCC2C3)cc1", "note": "(stereo not given)", "values": [{"measurement": "IC50", "result": 1.73, "unit": "µM"}]}
{"smiles": "O=C(Nc1ccccc1Cl)c1cccc(NC(=O)C2CCCC2)c1", "values": [{"measurement": "IC50", "result": 5.78, "unit": "µM"}]}
{"smiles": "Cc1cccc(C(=O)Nc2cccc(NC(=O)c3ccccc3C(C)C)c2)c1", "values": [{"measurement": "IC50", "result": 2.39, "unit": "µM"}]}
{"smiles": "CCOc1ccccc1NC(=O)c1cccc(NC(=O)c2cccc(OC)c2)c1", "values": [{"measurement": "IC50", "result": 2.33, "unit": "µM"}]}
{"smiles": "CCOc1ccccc1NC(=O)c1cccc(NC(=O)c2ccccc2OC(F)(F)F)c1", "values": [{"measurement": "IC50", "result": 0.8, "unit": "µM"}]}
{"smiles": "COc1ccccc1NC(=O)c1cccc(NC(=O)C2CCCCC2)c1", "values": [{"measurement": "IC50", "result": 2.16, "unit": "µM"}]}
{"smiles": "Cc1cccc(C(=O)Nc2cccc(NC(=O)c3cccc(C)c3)c2)c1", "values": [{"measurement": "IC50", "result": 0.99, "unit": "µM"}]}
{"smiles": "COc1cccc(C(=O)Nc2cccc(NC(=O)c3ccccc3)c2)c1", "values": [{"measurement": "IC50", "result": 25.9, "unit": "µM"}]}
{"smiles": "COc1cccc(OC)c1C(=O)Nc1cccc(NC(=O)c2cccc(C)c2)c1", "values": [{"measurement": "IC50", "result": 19.2, "unit": "µM"}]}
{"smiles": "CC(C1CC2CCC1C2)n1c(-c2ccccc2)n[nH]c1=S", "note": "(stereo not given)", "values": [{"measurement": "IC50", "result": 0.52, "unit": "µM"}]}
{"smiles": "COc1ccccc1C(=O)Nc1cccc(NC(=O)c2ccccc2)c1", "values": [{"measurement": "IC50", "result": 1.74, "unit": "µM"}]}
{"smiles": "Cc1cccc(C(=O)Nc2cccc(NC(=O)c3ccccc3OCC(C)C)c2)c1", "values": [{"measurement": "IC50", "result": 3.39, "unit": "µM"}]}
{"smiles": "COc1ccccc1NC(=O)c1cccc(NC(=O)c2ccccc2)c1", "values": [{"measurement": "IC50", "result": 1.41, "unit": "µM"}]}
{"smiles": "CCOc1ccccc1NC(=O)c1cccc(NC(=O)c2cccc(Cl)c2)c1", "values": [{"measurement": "IC50", "result": 1.84, "unit": "µM"}]}
{"smiles": "Cc1cccc(C(=O)Nc2cccc(NC(=O)c3ccccc3C)c2)c1", "values": [{"measurement": "IC50", "result": 0.94, "unit": "µM"}]}
{"smiles": "COc1ccccc1C(=O)Nc1cccc(NC(=O)c2ccccc2C(C)C)c1", "values": [{"measurement": "IC50", "result": 0.74, "unit": "µM"}]}
{"smiles": "CCOc1ccccc1NC(=O)c1cccc(NC(=O)CC2CCCCC2)c1", "values": [{"measurement": "IC50", "result": 1.92, "unit": "µM"}]}
{"smiles": "CCOc1ccccc1NC(=O)c1cccc(NC(=O)C2CCCCC2)c1", "values": [{"measurement": "IC50", "result": 1.3, "unit": "µM"}]}
{"smiles": "O=C(Nc1cccc(NC(=O)C2CCCCC2)c1)c1ccccc1", "values": [{"measurement": "IC50", "result": 8, "unit": "µM"}]}
{"smiles": "O=C(Nc1cccc(NC(=O)c2ccccc2C(F)(F)F)c1)c1ccccc1", "values": [{"measurement": "IC50", "result": 7.21, "unit": "µM"}]}
